Test results reported in ChEMBL document CHEMBL4043244, “Diverse amide analogs of sulindac for cancer treatment and prevention” (Bioorg Med Chem Lett, 2017).

Legend:
[1] = test system: HT-29; assay: Growth inhibition of human HT-29 cells after 72 hrs by CellTiter-Glo reagent based assay; assay type: functional; details: HT-29, 72 h
Procedure, shortened: (§1)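 Cancer cell lines (PC3 prostate, HT29 colorectal carcinoma, MDA-MB-231 breast) were screened by quantitative high-throughput screening in whole cells, and CC50 values were derived.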

[2] = test system: PC-3; assay: Growth inhibition of human PC3 cells after 72 hrs by CellTiter-Glo reagent based assay; assay type: functional; details: PC-3, 72 h; procedure, shortened: as §1
[3] = test system: MDA-MB-231; assay: Growth inhibition of human MDA-MB-231 cells after 72 hrs by CellTiter-Glo reagent based assay; assay type: functional; details: MDA-MB-231, 72 h; procedure, shortened: as §1
[4] = Growth inhibition of mouse CPC300 cells after 72 hrs by CellTiter-Glo reagent based assay; assay type: functional, cell-based
[5] = Growth inhibition of human NALM16 cells after 72 hrs by CellTiter-Glo reagent based assay; assay type: functional, cell-based
[6] = test system: Raji; assay: Growth inhibition of human Raji cells after 72 hrs by CellTiter-Glo reagent based assay; assay type: functional, cell-based
[7] = test system: Jurkat E6.1; assay: Growth inhibition of human Jurkat E6-1 cells after 72 hrs by CellTiter-Glo reagent based assay; assay type: functional, cell-based
[8] = test system: REH; assay: Growth inhibition of human REH cells after 72 hrs by CellTiter-Glo reagent based assay; assay type: functional, cell-based
[9] = test system: 697; assay: Growth inhibition of human 697 cells after 72 hrs by CellTiter-Glo reagent based assay; assay type: functional, cell-based
[10] = test system: BJ; assay: Growth inhibition of human BJ cells after 72 hrs by CellTiter-Glo reagent based assay; assay type: cell-based
Procedure, shortened: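 Normal human foreskin fibroblast (BJ) counter-screen for cytotoxicity, with drug tested at 10 μM.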

[11] = Homo sapiens, NALM16, 72 h, read-out: EC50
[12] = Homo sapiens, Raji, 72 h, read-out: EC50
[13] = Homo sapiens, 697, 72 h, read-out: EC50

Structure (SMILES)	CC50 [1]	CC50 [2]	CC50 [3]	further results
CC1=C(CC(=O)N(C)CCN(C)C)c2cc(F)ccc2/C1=C\c1nc2ccccc2s1	2.02 µM	5.88 µM	3.8 µM	EC50 ([4]; cpc300): Not Active; EC50 [5, 11]: 0.3 µM; EC50 ([6]; raji): Not Active; EC50 ([7]; jurkat e6.1): Not Active; EC50 ([8]; reh): Not Active; EC50 [9]; 697: Not Active; EC50 [10]: > 7.57 µM
CC1=C(CC(=O)NCc2ccccc2)c2cc(F)ccc2/C1=C\c1ccc([S+](C)[O-])cc1 (centres undefined)	0.5 µM	2.64 µM	0.78 µM	EC50 ([4]; Mus musculus, CPC300, 72 h, read-out: EC50): 120 µM; EC50 [5, 11]: 1.3 µM; EC50 [6, 12]: 2.6 µM; EC50 ([7]; Homo sapiens, Jurkat E6.1, 72 h, read-out: EC50): 1.3 µM; EC50 ([8]; Homo sapiens, REH, 72 h, read-out: EC50): 3.3 µM; EC50 [9, 13]: 4.1 µM; EC50 [10]: > 7.57 µM
CSc1ccc(/C=C2/C(C)=C(CC(=O)N3CCC[C@H]3CN3CCCC3)c3cc(F)ccc32)cc1	1.55 µM	5.1 µM	4.16 µM	EC50 ([4]; cpc300): Not Active; EC50 [6, 12]: 76 µM; EC50 ([7]; jurkat e6.1): Not Active; EC50 ([8]; reh): Not Active; EC50 [9]; 697: Not Active; EC50 [10]: > 7.57 µM
CCN(CC)CCCNC(=O)CC1=C(C)/C(=C/c2ccc(SC)cc2)c2ccc(F)cc21	1.53 µM	4.33 µM	3.19 µM	EC50 ([4]; cpc300): Not Active; EC50 [6, 12]: 21 µM; EC50 ([7]; jurkat e6.1): Not Active; EC50 ([8]; reh): Not Active; EC50 [9]; 697: Not Active; EC50 [10]: > 7.57 µM
CSc1ccc(/C=C2/C(C)=C(CC(=O)N3CCCN(C)CC3)c3cc(F)ccc32)cc1	2.94 µM	7.35 µM	7.21 µM	EC50 ([4]; cpc300): Not Active; EC50 [5, 11]: 0.49 µM; EC50 ([7]; jurkat e6.1): Not Active; EC50 ([8]; reh): Not Active; EC50 [9]; 697: Not Active; EC50 [10]: > 7.57 µM
COc1cc(/C=C2/C(C)=C(CC(=O)N(C)CCN(C)C(=O)[C@@H](N)C(C)C)c3cc(F)ccc32)cc(OC)c1OC	10.7 µM	17.7 µM	18.8 µM	EC50 ([4]; cpc300): Not Active; EC50 ([5]; nalm16): Not Active; EC50 ([6]; raji): Not Active; EC50 ([7]; jurkat e6.1): Not Active; EC50 [9, 13]: 0.96 µM; EC50 [10]: > 7.57 µM
CSc1ccc(/C=C2/C(C)=C(CC(=O)N(C)CCN(C)S(=O)(=O)c3ccc4ccccc4c3)c3cc(F)ccc32)cc1	35.3 µM	> 50 µM	> 50 µM	
CC1=C(CC(=O)NCCN(C)C)c2cc(F)ccc2/C1=C\c1nc2ccccc2s1	1.57 µM	4.88 µM	3.63 µM	
CCNCCN(CC)C(=O)CC1=C(C)/C(=C/c2ccc([S+](C)[O-])cc2)c2ccc(F)cc21 (centres undefined)	18.2 µM	> 50 µM	> 50 µM	
CSc1ccc(/C=C2/C(C)=C(CC(=O)NCc3ccccn3)c3cc(F)ccc32)cc1	10.3 µM	13.6 µM	13.7 µM	
COc1cc(/C=C2/C(C)=C(CC(=O)NCCCN(C)C)c3cc(F)ccc32)cc(OC)c1OC	6.08 µM	13 µM	10.8 µM	
COC(=O)[C@H](C)NC(=O)CC1=C(C)/C(=C/c2ccc(SC)cc2)c2ccc(F)cc21	23.9 µM	> 50 µM	38.9 µM	
CSc1ccc(/C=C2/C(C)=C(CC(=O)N(C)CCN(C)S(=O)(=O)c3cccc4c(N(C)C)cccc34)c3cc(F)ccc32)cc1	> 50 µM	> 50 µM	> 50 µM	
CC1=C(CC(=O)NCCN2CCCC2)c2cc(F)ccc2/C1=C\c1ccncc1	2.68 µM	10.2 µM	7.19 µM	
CNCCN(C)C(=O)CC1=C(C)/C(=C/c2ccc([S+](C)[O-])cc2)c2ccc(F)cc21 (centres undefined)	34.5 µM	> 50 µM	> 50 µM	
CCN(CC)CCNC(=O)CC1=C(C)/C(=C/c2ccc(SC)cc2)c2ccc(F)cc21	1.54 µM	5.45 µM	4.2 µM	
CC1=C(CC(=O)N(C)CCN(C)S(=O)(=O)c2cccc3c(N(C)C)cccc23)c2cc(F)ccc2/C1=C\c1ccc([S+](C)[O-])cc1 (centres undefined)	10.6 µM	9.2 µM	> 50 µM	
CC1=C(CC(=O)N(C)CCCN(C)C)c2cc(F)ccc2/C1=C\c1ccc([S+](C)[O-])cc1 (centres undefined)	38.9 µM	> 50 µM	> 50 µM	

Structure (SMILES)	CC50 [1]	CC50 [2]	CC50 [3]	further results
CC1=C(CC(=O)NCCN(C)C)c2cc(F)ccc2/C1=C\c1ccncc1	6.89 µM	28.9 µM	18.1 µM	
CCN(CC)CCN(C)C(=O)CC1=C(C)/C(=C/c2ccc(SC)cc2)c2ccc(F)cc21	1.49 µM	5.65 µM	3.77 µM	
CC1=C(CC(=O)N(C)CCN(C)S(=O)(=O)c2cccc3ccccc23)c2cc(F)ccc2/C1=C\c1ccc([S+](C)[O-])cc1 (centres undefined)	3.99 µM	8.96 µM	29.1 µM	
CCN(CC)CCNC(=O)CC1=C(C)/C(=C/c2nc3ccccc3s2)c2ccc(F)cc21	1.12 µM	4.48 µM	3.54 µM	
CC1=C(CC(=O)N2CCC[C@H]2CN2CCCC2)c2cc(F)ccc2/C1=C\c1ccc([S+](C)[O-])cc1 (some centres undefined)	20.2 µM	> 50 µM	> 50 µM	
CC1=C(CC(=O)NCCC(C)C)c2cc(F)ccc2/C1=C\c1nc2ccccc2s1	> 50 µM	> 50 µM	24.2 µM	
CSc1ccc(/C=C2/C(C)=C(CC(=O)N3CCN(CCCN(C)C)CC3)c3cc(F)ccc32)cc1	1.69 µM	4.28 µM	3.77 µM	EC50 ([4]; cpc300): Not Active; EC50 [6, 12]: 76 µM; EC50 ([7]; jurkat e6.1): Not Active; EC50 ([8]; reh): Not Active; EC50 [9]; 697: Not Active; EC50 [10]: > 7.57 µM
CSc1ccc(/C=C2/C(C)=C(CC(=O)N(C)CCN(C)S(=O)(=O)c3ccccc3)c3cc(F)ccc32)cc1	8.82 µM	> 50 µM	> 50 µM	
CC1=C(CC(=O)N2CCN(c3ccncc3)CC2)c2cc(F)ccc2/C1=C\c1ccc([S+](C)[O-])cc1 (centres undefined)	9.2 µM	21.9 µM	22.7 µM	
COc1cc(/C=C2/C(C)=C(CC(=O)NCCN3CCCCC3)c3cc(F)ccc32)cc(OC)c1OC	4.18 µM	9.62 µM	10.4 µM	
CCN(CCN(C)C)C(=O)CC1=C(C)/C(=C/c2ccc(SC)cc2)c2ccc(F)cc21	1.36 µM	5.07 µM	3.96 µM	
CSc1ccc(/C=C2/C(C)=C(CC(=O)NN3CCN(C)CC3)c3cc(F)ccc32)cc1	1.64 µM	4.45 µM	4.1 µM	
CSc1ccc(/C=C2/C(C)=C(CC(=O)NCCN3CCCC3)c3cc(F)ccc32)cc1	1.81 µM	5.27 µM	3.78 µM	
CSc1ccc(/C=C2/C(C)=C(CC(=O)NCc3ccncc3)c3cc(F)ccc32)cc1	4.88 µM	5.83 µM	6.46 µM	
CCN(CCN(C)C)C(=O)CC1=C(C)/C(=C/c2ccc([S+](C)[O-])cc2)c2ccc(F)cc21 (centres undefined)	18.2 µM	> 50 µM	> 50 µM	
CCN(CC)CCNC(=O)CC1=C(C)/C(=C/c2cc(OC)c(OC)c(OC)c2)c2ccc(F)cc21	5.42 µM	13.9 µM	12.3 µM	
CSc1ccc(/C=C2/C(C)=C(CC(=O)Nc3ccc(N(C)C)cc3)c3cc(F)ccc32)cc1	> 50 µM	> 50 µM	30.6 µM	
